Measured values taken from PMC2818757 (Peptides, 2009).
Ends that are not written are not given here.

Tests used:
[1] = system: Antiserum 8684; experiment: GRP18-27gly #8684 RIA cross-reactivity; assay type: binding, rabbit; settings: 125I-labeled GRP-gly tracer; GRP18-27gly standard
[2] = system: NCI-H69 cells; experiment: Phospholipase C / [3H]IP stimulation in SCLC cells NCI-H69; assay type: cell-based, human; settings: 0.1 uM peptide alone, 37C, 60 min, mean ± SEM, at least 4 experiments
[3] = system: NCI-N417 cells; experiment: Phospholipase C / [3H]IP stimulation in SCLC cells NCI-N417; assay type: cell-based, human; settings: 0.1 uM peptide alone, 37C, 60 min, mean ± SEM, at least 4 experiments
How it was run: (§1)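 SCLC suspension cells (1 × 10^6 cells/ml) were labelled 24 h at 37C with myo-[2-3H]inositol in RPMI with 2% FBS. Cells were washed, held 10 min in PBS pH 7.0 with 20 mM LiCl, then resuspended in HEPES pH 7.4 buffer with LiCl, EGTA, glucose and BSA. Peptide exposure was 60 min at 37C, stopped with ice-cold HCl/methanol. Total [3H]IP was eluted from anion-exchange resin and counted by scintillation; values are expressed as experimental/control.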

[4] = system: NCI-H209 cells; experiment: Phospholipase C / [3H]IP stimulation in SCLC cells NCI-H209; assay type: cell-based, human; settings: 0.1 uM peptide alone, 37C, 60 min, mean ± SEM, at least 4 experiments
[5] = system: NCI-N592 cells; experiment: Phospholipase C / [3H]IP stimulation in SCLC cells NCI-N592; assay type: cell-based, human; settings: 0.1 uM peptide alone, 37C, 60 min, mean ± SEM, at least 4 experiments
How it was run: as §1

bombesin
cross-reactivity with antiserum 8684 [1]: less than 1%

CSCC[C@H](NC(=O)[C@H](CC(C)C)NC(=O)[C@H](Cc1c[nH]cn1)NC(=O)CNC(=O)[C@@H](NC(=O)[C@H](C)NC(=O)[C@H](Cc1c[nH]c2ccccc12)NC(=O)[C@H](Cc1c[nH]cn1)NC(=O)[C@H](CC(N)=O)NC(=O)CNC(=O)[C@H](CCCNC(=N)N)NC(=O)[C@@H]1CCCN1C(=O)[C@H](Cc1ccc(O)cc1)NC(=O)[C@H](CCSC)NC(=O)[C@H](CCCCN)NC(=O)[C@@H](NC(=O)[C@H](CC(C)C)NC(=O)[C@@H](NC(=O)[C@@H](NC(=O)CNC(=O)CNC(=O)CNC(=O)[C@H](C)NC(=O)[C@@H]1CCCN1C(=O)[C@H](CC(C)C)NC(=O)[C@@H]1CCCN1C(=O)[C@@H](N)C(C)C)[C@@H](C)O)C(C)C)[C@@H](C)O)C(C)C)C(N)=O [GRP, gastrin releasing peptide]
Phospholipase C activity, Experimental/control [2]: 1.23±0.07 | Phospholipase C activity, Experimental/control [3]: 1.03±0.01 | Phospholipase C activity, Experimental/control [4]: 1.11±0.04 | Phospholipase C activity, Experimental/control [5]: 1.03±0.04

[D-Phe^6, β-Ala^11, Phe^13, Nle^14] Bn(6-14)
Phospholipase C activity, Experimental/control [2]: 1.31±0.04 | Phospholipase C activity, Experimental/control [3]: 3.14±0.34 | Phospholipase C activity, Experimental/control [4]: 1.17±0.03 | Phospholipase C activity, Experimental/control [5]: 1.05±0.04

GRP1-27: amidated form of gastrin releasing peptide 1-27 (VPLPAGGGTVLTKMYPRGNHWAVGHLM-NH2; UniProt P07492 24-50, looked up)
cross-reactivity with antiserum 8684 [1]: 60%

GRP18-27: amidated GRP18-27; differs from bombesin by a Gln to His substitution at position 20
cross-reactivity with antiserum 8684 [1]: 60%
